Reference: ChEMBL document CHEMBL1137001, “Synthesis and evaluation of 9-O-substituted berberine derivatives containing aza-aromatic terminal group as highly selective telomeric G-quadruplex stabilizing ligands” (Bioorg Med Chem Lett, 2009)
Activity calls are given as the source filed them. The calls are words filed in the database; no cut-off is given here.

Assays:
Nucleic Acid [1] = experiment: Binding affinity to hairpin duplex F10T DNA assessed as change in melting temperature at 2.0 uM by FRET assay
Nucleic Acid [2] = experiment: Binding affinity to human telomeric G-quadruplex F21T DNA assessed as change in melting temperature at 2.0 uM by FRET assay; assay type: nucleic-acid assay
[3] = Inhibition of telomerase from human MCF7 cellular extract by cell free TRAP assay
Method in brief: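 TRAP assay. Compounds at various concentrations were added to a telomerase reaction mixture containing extract from cracked MCF-7 breast carcinoma cells, and IC50 values were derived.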

Nucleic Acid [4] = experiment: Inhibition of G-quadruplex HTG21 oligomer hybridization by PCR stop assay; assay type: nucleic-acid assay
Method in brief: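 HTG21 was amplified by PCR in the presence of compound, and products were separated on gel. IC50 is the concentration that inhibits amplification by 50%.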

Nucleic Acid [5] = experiment: Induction of G-quadruplex structure formation in HTG21 oligomer assessed as formation of antiparallel quadruplex structure by CD spectroscopy; assay type: nucleic-acid assay

Row | ΔTm (Nucleic Acid [1]) [°C] | ΔTm (Nucleic Acid [2]) [°C] | IC50 [3] [µM] | IC50 (Nucleic Acid [4]) [µM] | Activity (Nucleic Acid [5]) | SMILES
1 | 0.5 | 21 | 15 | 7 | – | COc1ccc2cc3[n+](cc2c1OCCCCC[n+]1ccccc1)CCc1cc2c(cc1-3)OCO2
2 | 0 | 20 | 15 | 8 | – | COc1ccc2cc3[n+](cc2c1OCCC[n+]1cccc2ccccc21)CCc1cc2c(cc1-3)OCO2
3 | 0.5 | 18 | 17 | 8 | – | COc1ccc2cc3[n+](cc2c1OCCC[n+]1ccccc1)CCc1cc2c(cc1-3)OCO2
4 | 0 | 17 | 16 | 8 | – | COc1ccc2cc3[n+](cc2c1OCCCn1cc[n+](C)c1)CCc1cc2c(cc1-3)OCO2
5 | 0 | 25 | 14 | 4 | Active | COc1ccc2cc3[n+](cc2c1OCCC[n+]1ccc(N(C)C)cc1)CCc1cc2c(cc1-3)OCO2
6 | 0 | 20 | 16 | 6 | – | COc1ccc2cc3[n+](cc2c1OCCC[n+]1cccc(F)c1)CCc1cc2c(cc1-3)OCO2
7 | – | – | 16 | 7 | – | COc1ccc2cc3[n+](cc2c1OCCCN1CCCCC1)CCc1cc2c(cc1-3)OCO2
8 | 0 | 13 | 22 | 14 | – | COc1ccc2cc3[n+](cc2c1OCCCn1ccc(N)nc1=O)CCc1cc2c(cc1-3)OCO2
9 | 0 | 10 | 28 | 12 | – | COc1ccc2cc3[n+](cc2c1OCCCOc1ccncc1)CCc1cc2c(cc1-3)OCO2
10 | 0 | 20 | 15 | 4 | – | COc1ccc2cc3[n+](cc2c1OCCCCCC[n+]1ccccc1)CCc1cc2c(cc1-3)OCO2
11 | 0.5 | 21 | 14 | 6 | – | COc1ccc2cc3[n+](cc2c1OCCC[n+]1cccc(C)c1)CCc1cc2c(cc1-3)OCO2
12 | 1 | 4 | – | – | – | COc1ccc2cc3[n+](cc2c1OC)CCc1cc2c(cc1-3)OCO2
